Measured values as given in ChEMBL document CHEMBL1125116 (J Med Chem, 1990).

Assays:
Rattus norvegicus [1] = assay: Biodistribution of [125I]IBF in kidney was determined in rats 120 minutes after intraveneous injection; type: ADME, organism-based; conditions: in vivo, iv, 2 h
Summary of the method: (§1)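 Male Sprague–Dawley rats (225–300 g) with free access to food and water. Under halothane anesthesia they received [125I]IBF (8–10 μCi in 0.2 mL saline) into the femoral vein. Rats were killed by cardiac excision under halothane at the stated time. Organs were weighed and gamma-counted, and % dose/organ was taken against diluted aliquots of the injectate. Blood was assumed to be 7% of body weight and muscle 40%.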

Rattus norvegicus [2] = assay: Biodistribution of [125I]IBF in striatum was determined in rats 60 minutes after intraveneous injection; type: ADME, organism-based; conditions: in vivo, iv, 1 h
Summary of the method: (§2)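 Male Sprague–Dawley rats (225–300 g) with free access to food and water were anesthetized with halothane. Each received 0.2 mL saline containing 8–10 μCi [125I]IBF into the femoral vein and was killed by cardiac excision under halothane at set times. Organs were weighed and gamma-counted, and uptake was calculated against diluted aliquots of the injected dose.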

Rattus norvegicus [3] = assay: Biodistribution of [125I]IBF in brain/blood was determined in rats 15 minutes after intraveneous injection; type: ADME, organism-based; conditions: in vivo, iv, 0.25 h
Rattus norvegicus [4] = assay: Biodistribution of [125I]IBF in liver was determined in rats 30 minutes after intraveneous injection; type: ADME, organism-based; conditions: in vivo, iv, 0.5 h; summary of the method: as §1
Rattus norvegicus [5] = assay: Biodistribution of [125I]IBF in lung was determined in rats 120 minutes after intraveneous injection; type: ADME, organism-based; conditions: in vivo, iv, 2 h; summary of the method: as §1
Rattus norvegicus [6] = assay: Biodistribution of [125I]IBF in lung was determined in rats 60 minutes after intraveneous injection; type: ADME, organism-based; conditions: in vivo, iv, 1 h; summary of the method: as §1
Rattus norvegicus [7] = assay: Biodistribution of [125I]IBF in brain was determined in rats 120 minutes after intraveneous injection; type: ADME, organism-based; conditions: in vivo, iv, 2 h; summary of the method: as §1
Rattus norvegicus [8] = assay: Biodistribution of [125I]-IBF in liver was determined in rats 60 minutes after intraveneous injection; type: ADME, organism-based; conditions: in vivo, iv, 1 h; summary of the method: as §1
Rattus norvegicus [9] = assay: Biodistribution of [125I]IBF in lung was determined in rats 15 minutes after intraveneous injection; type: ADME, organism-based; conditions: in vivo, iv, 0.25 h; summary of the method: as §1
Rattus norvegicus [10] = assay: Biodistribution of [125I]IBF in liver was determined in rats 120 minutes after intraveneous injection; type: ADME, organism-based; conditions: in vivo, iv, 2 h; summary of the method: as §1
Rattus norvegicus [11] = assay: Biodistribution of [125I]IBF in kidney was determined in rats 60 minutes after intraveneous injection; type: ADME, organism-based; conditions: in vivo, iv, 1 h; summary of the method: as §1
Rattus norvegicus [12] = assay: Biodistribution of [125I]IBF in srtiatum was determined in rats 15 minutes after intraveneous injection; type: ADME, organism-based; conditions: in vivo, iv, 0.25 h
Rattus norvegicus [13] = assay: Biodistribution of [125I]IBF in blood was determined in rats 120 minutes after intraveneous injection; type: ADME, organism-based; conditions: in vivo, iv, 2 h; summary of the method: as §1
Rattus norvegicus [14] = assay: Biodistribution of [125I]IBF in muscle was determined in rats 30 minutes after intraveneous injection; type: ADME, organism-based, Muscle tissue; conditions: in vivo, iv, 0.5 h; summary of the method: as §1
Rattus norvegicus [15] = assay: Biodistribution of [125I]IBF in thyroid was determined in rats 2 minutes after intraveneous injection; type: ADME, organism-based, Thyroid gland; conditions: in vivo, iv; summary of the method: as §2
Rattus norvegicus [16] = assay: Biodistribution of [125I]IBF in spleen was determined in rats 120 minutes after intraveneous injection; type: ADME, organism-based; conditions: in vivo, iv, 2 h; summary of the method: as §1
Rattus norvegicus [17] = assay: Biodistribution of [125I]IBF in striatum was determined in rats 2 minutes after intraveneous injection; type: ADME, organism-based; conditions: in vivo, iv; summary of the method: as §2
Rattus norvegicus [18] = assay: Biodistribution of [125I]-IBF in heart was determined in rats 120 minutes after intraveneous injection; type: ADME, organism-based; conditions: in vivo, iv, 2 h; summary of the method: as §1
Rattus norvegicus [19] = assay: Biodistribution of [125I]IBF in lung was determined in rats 2 minutes after intraveneous injection; type: ADME, organism-based; conditions: in vivo, iv; summary of the method: as §1
Rattus norvegicus [20] = assay: Biodistribution of [125I]IBF in brain was determined in rats 15 minutes after intraveneous injection; type: ADME, organism-based; conditions: in vivo, iv, 0.25 h; summary of the method: as §1
Rattus norvegicus [21] = assay: Biodistribution of [125I]IBF in liver was determined in rats 15 minutes after intraveneous injection; type: ADME, organism-based; conditions: in vivo, iv, 0.25 h; summary of the method: as §1
Rattus norvegicus [22] = assay: Biodistribution of [125I]IBF in thyroid was determined in rats 15 minutes after intraveneous injection; type: ADME, organism-based, Thyroid gland; conditions: in vivo, iv, 0.25 h; summary of the method: as §2
Rattus norvegicus [23] = assay: Biodistribution of [125I]IBF in thyroid was determined in rats 30 minutes after intraveneous injection; type: ADME, organism-based, Thyroid gland; conditions: in vivo, iv, 0.5 h; summary of the method: as §2
Rattus norvegicus [24] = assay: Biodistribution of [125I]IBF in brain/blood was determined in rats 2 minutes after intraveneous injection; type: ADME, organism-based; conditions: in vivo, iv
Rattus norvegicus [25] = assay: Biodistribution of [125I]IBF in kidney was determined in rats 15 minutes after intraveneous injection; type: ADME, organism-based; conditions: in vivo, iv, 0.25 h; summary of the method: as §1
Rattus norvegicus [26] = assay: Biodistribution of [125I]-IBF in skin was determined in rats 120 minutes after intraveneous injection; type: ADME, organism-based, Zone of skin; conditions: in vivo, iv, 2 h; summary of the method: as §1
Rattus norvegicus [27] = assay: Biodistribution of [125I]IBF in blood was determined in rats 15 minutes after intraveneous injection; type: ADME, organism-based; conditions: in vivo, iv, 0.25 h; summary of the method: as §1
Rattus norvegicus [28] = assay: Biodistribution of [125I]IBF in skin was determined in rats 30 minutes after intraveneous injection; type: ADME, organism-based, Zone of skin; conditions: in vivo, iv, 0.5 h; summary of the method: as §1
Rattus norvegicus [29] = assay: Biodistribution of [125I]IBF in brain/blood was determined in rats 60 minutes after intraveneous injection; type: ADME, organism-based; conditions: in vivo, iv, 1 h
Rattus norvegicus [30] = assay: Biodistribution of [125I]-IBF in heart was determined in rats 30 minutes after intraveneous injection; type: ADME, organism-based; conditions: in vivo, iv, 0.5 h; summary of the method: as §1

CCN1CCC[C@H]1CNC(=O)c1cc(I)cc2c1OCC2
Dose/organ (Rattus norvegicus [1]): 0.68% | Dose/gram (Rattus norvegicus [2]): 0.705 % dose/g | Dose/organ (Rattus norvegicus [3]): 3.01 | Dose/organ (Rattus norvegicus [4]): 11.59% | Dose/organ (Rattus norvegicus [5]): 0.12% | Dose/organ (Rattus norvegicus [6]): 0.37% | Dose/organ (Rattus norvegicus [7]): 0.07% | Dose/organ (Rattus norvegicus [8]): 9.84% | Dose/organ (Rattus norvegicus [9]): 1.85% | Dose/organ (Rattus norvegicus [10]): 3.95% | Dose/organ (Rattus norvegicus [11]): 1.01% | Dose/organ (Rattus norvegicus [12]): 0.842% | Dose/organ (Rattus norvegicus [13]): 0.23% | Dose/organ (Rattus norvegicus [14]): 9% | Dose/organ (Rattus norvegicus [15]): 0.06% | Dose/organ (Rattus norvegicus [16]): 0.03% | Dose/organ (Rattus norvegicus [17]): 0.743% | Dose/organ (Rattus norvegicus [18]): 0.02% | Dose/organ (Rattus norvegicus [19]): 6.14% | Dose/organ (Rattus norvegicus [20]): 0.54% | Dose/organ (Rattus norvegicus [21]): 16.16% | Dose/organ (Rattus norvegicus [22]): 0.03% | Dose/organ (Rattus norvegicus [23]): 0.02% | Dose/organ (Rattus norvegicus [24]): 2.64 | Dose/organ (Rattus norvegicus [25]): 2.92% | Dose/organ (Rattus norvegicus [26]): 1.18% | Dose/organ (Rattus norvegicus [27]): 1.8% | Dose/organ (Rattus norvegicus [28]): 5.34% | Dose/organ (Rattus norvegicus [29]): 1.9 | Dose/organ (Rattus norvegicus [30]): 0.11%
